Published values gathered from unrelated publications.
Compare with care: the assays were run in different laboratories. pEC50, pIC50: −log10 of the molar value.
Read-out: cell growth or viability

`Cc1c(C(=O)O)ccc2c3n(nc12)[C@@H]1[C@H](C3)N(CC2CC2)[C@@]2(C(=O)Nc3cc(Cl)ccc32)[C@H]1c1cccc(Cl)c1F` gave a GI50 of 0.005 µM (Rh18; resazurin).
The GI50 of `O=C(O)c1ccccc1Nc1cccc(C(F)(F)F)c1` is reported as greater than 30 µM (NCI-H23; SRB; 48 h).
With `C=CC(=O)NC1CCN(c2ncc3ncnc(Nc4ccc(Oc5ccc6c(c5)ncn6C)c(C)c4)c3n2)CC1` the pEC50 was 7.10 (SW1573).
The pIC50 of `Cc1noc2c1-c1ccccc1C(c1ccc(Cl)cc1)=N[C@H]2CC(N)=O` is reported as 6.28 (KG-1; ATP luminescence; 72 h).
For `COc1cc2nc(N3CCN(C(=O)C4COc5ccccc5O4)CC3)nc(N)c2cc1OC` (stereo not drawn), the pIC50 was 4.27 (C6661; MTT; 48 h).
The pIC50 of `C=C(F)C(=O)N1CCN(c2nc(OC[C@@H]3CCCN3C)nc3c2CCN(c2cccc4cccc(Cl)c24)C3)C[C@@H]1CC#N` is reported as 7.95 (NCI-H23; ATP luminescence; 3D culture).
The pIC50 of `CO[C@]12C[C@@H](COC(=O)c3cncc(Br)c3)CN(C)[C@@H]1Cc1cn(C)c3cccc2c13` is reported as 4.08 (C6661; MTT; 48 h).
`C=CC(=O)N1CCN(c2nc(=O)n(-c3c(C)ccnc3C(C)C)c3nc(-c4c(O)cccc4F)c(F)cc23)[C@@H](C)C1` gave a pIC50 of less than 5.00 (NCI-H1573; ATP luminescence).
With `C=CC(=O)c1cccnc1Nc1cccc(C(F)(F)F)c1` the GI50 was 14.2 µM (NCI-H23; SRB; 48 h).
